What was measured:
[1] = system: MES-SA; assay: Ability to inhibit growth of doxorubicin-resistant (MES-SA/DOX) uterine sarcoma cell line was determined in an in vitro MTT assay.; format: functional, cell-based; settings: Homo sapiens
Outline: (§1)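 Uterine sarcoma cells in Waymouth's/McCoy's 5A with 15% FCS and insulin. MES-SA seeded at 4 × 10^3, MES-SA/DOX at 6 × 10^3 per well, attached 16–24 h, then given drug-containing medium (final DMSO 0.5%) for 72 h. MTT added for 3 h at 37 °C, formazan dissolved in DMSO, OD read at 570 nm. IC50 versus untreated controls.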

[2] = system: L1210; assay: Ability to inhibit growth of L1210 leukemic cell lines was determined in an in vitro MTT assay.; format: functional, cell-based; settings: Mus musculus
Outline: (§2)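 Murine leukemia cells in RPMI 1640 with 10% heat-inactivated FCS, 2-mercaptoethanol; exponentially growing at 10^6 cells/mL, exposed to varying drug concentrations (DMSO stock, final 0.5% DMSO; controls same) for 1 h at 37 °C, washed twice with ice-cold PBS, resuspended at 2 × 10^5/mL in drug-free medium, cultured 72 h. IC50 = concentration giving 50% growth inhibition versus untreated controls.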

[3] = system: MES-SA; assay: Ability to inhibit growth of doxorubicin-sensitive (MES-SA) uterine sarcoma cell line was determined in an in vitro MTT assay.; format: functional, cell-based; settings: Homo sapiens; outline: as §1
[4] = system: P388; assay: Ability to inhibit growth of P388 leukemic cell line was determined in an in vitro MTT assay.; format: functional, cell-based; settings: Mus musculus; outline: as §2
[5] = system: KBM-3/DOX cell line; assay: Ability to inhibit growth of human myelogenous leukemic cell line KBM-3 variant namely KBM-3/DOX, was determined in an in vitro clonogenic assay.
[6] = system: KBM-3 cell line; assay: Ability to inhibit growth of human myelogenous leukemic cell line KBM-3 was determined in an in vitro clonogenic assay.

| Structure (SMILES) | IC50 [1] | IC50 [2] | IC50 [3] | IC50 [4] | IC50 [5] | IC50 [6] |
| --- | --- | --- | --- | --- | --- | --- |
| COc1cccc2c1C(=O)c1c(O)c3c(c(O)c1C2=O)C[C@](O)(C(=O)CO)C[C@@H]3OC1CC(NC(=O)CCl)C(O)C(C)O1 (stereo partly specified) | 2.7 µM | 2.1 µM | 0.4 µM | 2.9 µM | – | – |
| COc1cccc2c1C(=O)c1c(O)c3c(c(O)c1C2=O)C[C@](O)(C(=O)CO)C[C@@H]3OC1CC(NC(=O)N(CCCl)N=O)C(O)C(C)O1 (stereo partly specified) | 7.7 µM | 2.9 µM | 0.8 µM | 2.9 µM | 0.25 µM | 0.21 µM |
| COc1cccc2c1C(=O)c1c(O)c3c(c(O)c1C2=O)C[C@](O)(C(=O)CO)C[C@@H]3OC1CC(NC(=O)c2ccc(S(=O)(=O)F)cc2)C(O)C(C)O1 (stereo partly specified) | 6.9 µM | 6.9 µM | 3.8 µM | 7.7 µM | – | – |
| COc1cccc2c1C(=O)c1c(O)c3c(c(O)c1C2=O)C[C@](O)(C(=O)CO)C[C@@H]3OC1CC(NC(=O)CBr)C(O)C(C)O1 (stereo partly specified) | 0.8 µM | 2.1 µM | 0.2 µM | 1.5 µM | 0.16 µM | 0.14 µM |
| COc1cccc2c1C(=O)c1c(O)c3c(c(O)c1C2=O)C[C@@](O)(C(=O)CO)C[C@@H]3O[C@H]1C[C@H](N)[C@H](O)[C@H](C)O1 [DOXORUBICIN] | 4.2 µM | 0.2 µM | 0.04 µM | 1.22 µM | 0.49 µM | 0.026 µM |
